Reference: ChEMBL document CHEMBL1146752, “Oxamyl dipeptide caspase inhibitors developed for the treatment of stroke” (Bioorg Med Chem Lett, 2004)

Tests used:
THP-1 = test: Inhibitory activity evaluated against human THP-1 cell line in cellular assay; assay type: functional, cell-based
Summary of the method: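 Human cells (monocytes; THP-1 line) in a caspase-1-dependent cellular assay run for 24 h at 37 °C. Read-out is IC50 (µM).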

Jurkat = test: Inhibitory activity evaluated against human jurkat cell line in cellular assay; assay type: functional, cell-based
Summary of the method: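 Human Jurkat cells, in an assay where caspase-8 is relevant but other caspases also contribute. Run for 24 h at 37 °C. Read-out is IC50 (µM).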

Rattus norvegicus = species on record: Rattus norvegicus; test: Inhibitory activity evaluated against rat Con A embryonic cortical neurons in cellular assay; assay type: functional
SKW 6.4 = test: Inhibitory activity was evaluated against human SKW 6.4 cell line in cellular assay; assay type: functional, cell-based
Summary of the method: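 Cellular assay (Con A; SKW 6.4 cells) run for 24 h at 37 °C. Read-out is IC50 (µM).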

SMILES | IC50 (THP-1) [nM] | IC50 (Jurkat) [nM] | IC50 (SKW 6.4) [nM] | IC50 (Rattus norvegicus) [nM]
CC(C)[C@H](NC(=O)C(=O)Nc1ccncc1)C(=O)N[C@@H](CC(=O)O)C(=O)COc1c(F)c(F)cc(F)c1F | 5670 | 15800 | 30100 | 50000
CC(C)[C@H](NC(=O)C(=O)Nc1c(F)cc(F)c(F)c1F)C(=O)N[C@@H](CC(=O)O)C(=O)COc1c(F)c(F)cc(F)c1F | 270 | 110 | 580 | 2100
CC(C)[C@H](NC(=O)C(=O)Nc1ccccc1I)C(=O)N[C@@H](CC(=O)O)C(=O)COc1c(F)c(F)cc(F)c1F | 1500 | 81 | 1540 | 1000
O=C(O)C[C@H](NC(=O)C1Cc2ccccc2N1C(=O)C(=O)Nc1cccc2ccccc12)C(=O)COc1c(F)c(F)cc(F)c1F (stereo partly specified) | 22100 | – | – | 50000
CCCCC(NC(=O)C(=O)Nc1cccc2ccccc12)C(=O)N[C@@H](CC(=O)O)C(=O)COc1c(F)c(F)cc(F)c1F (stereo partly specified) | – | – | – | 1000
CC(C)[C@H](NC(=O)C(=O)N(C)c1cccc2ccccc12)C(=O)N[C@@H](CC(=O)O)C(=O)COc1c(F)c(F)cc(F)c1F | – | > 100000 | > 100000 | > 50000
CC(C)[C@H](NC(=O)C(=O)Nc1cccc2ccccc12)C(=O)N[C@@H](CC(=O)O)C(=O)COS(=O)c1ccccc1 (stereo partly specified) | 8300 | – | – | > 50000
CC(C)[C@H](NC(=O)C(=O)Nc1cc(C(C)(C)C)ccc1C(C)(C)C)C(=O)N[C@@H](CC(=O)O)C(=O)COc1c(F)c(F)cc(F)c1F | 2640 | 17 | 1870 | 2000
O=C(O)C[C@H](NC(=O)[C@H](CCc1ccccc1)NC(=O)C(=O)Nc1cccc2ccccc12)C(=O)COc1c(F)c(F)cc(F)c1F | 7530 | – | – | 3000
CC(C)[C@H](NC(=O)C(=O)Nc1ccccc1C(F)(F)F)C(=O)N[C@@H](CC(=O)O)C(=O)COc1c(F)c(F)cc(F)c1F | 820 | 1.7 | 230 | 650
CNC(=O)C(=O)N[C@H](C(=O)N[C@@H](CC(=O)O)C(=O)COc1c(F)c(F)cc(F)c1F)C(C)C | 1230 | 110 | 1040 | 7000
CC(C)[C@H](NC(=O)C(=O)NC12CC3CC(CC(C3)C1)C2)C(=O)N[C@@H](CC(=O)O)C(=O)COc1c(F)c(F)cc(F)c1F | 1790 | 1760 | 720 | 3500
CC(C)[C@H](NC(=O)C(=O)Nc1ccccc1F)C(=O)N[C@@H](CC(=O)O)C(=O)COc1c(F)c(F)cc(F)c1F | 680 | 97 | 500 | 970
O=C(O)C[C@H](NC(=O)C(NC(=O)C(=O)Nc1cccc2ccccc12)c1ccccc1)C(=O)COc1c(F)c(F)cc(F)c1F (stereo partly specified) | 2770 | – | – | 500
CC(C)C[C@H](NC(=O)C(=O)Nc1cccc2ccccc12)C(=O)N[C@@H](CC(=O)O)C(=O)COC(=O)c1c(Cl)cccc1Cl | – | 1300 | – | 500
CC(C)[C@H](NC(=O)C(=O)Nc1ccccc1Br)C(=O)N[C@@H](CC(=O)O)C(=O)COc1c(F)c(F)cc(F)c1F | 540 | 356 | – | 400
CC(C)[C@H](NC(=O)C(=O)Nc1cccc(Oc2ccccc2)c1)C(=O)N[C@@H](CC(=O)O)C(=O)COc1c(F)c(F)cc(F)c1F | 1850 | 1150 | 2000 | 1100

SMILES | IC50 (THP-1) [nM] | IC50 (Jurkat) [nM] | IC50 (SKW 6.4) [nM] | IC50 (Rattus norvegicus) [nM]
CC(C)[C@H](NC(=O)C(=O)Nc1ccc2c(c1)CCC2)C(=O)N[C@@H](CC(=O)O)C(=O)COc1c(F)c(F)cc(F)c1F | 1280 | 41 | 270 | 1000
COC(=O)c1cc(OCC(=O)[C@H](CC(=O)O)NC(=O)[C@@H](NC(=O)C(=O)Nc2cccc3ccccc23)C(C)C)no1 | 280 | – | – | 9000
CC(C)[C@H](NC(=O)C(=O)Nc1cccc2ccccc12)C(=O)N[C@@H](CC(=O)O)C(=O)COc1c(F)cc(F)cc1F | – | 5.2 | – | 300
CC(C)[C@H](NC(=O)C(=O)Nc1cccc2ccccc12)C(=O)N[C@@H](CC(=O)O)C(=O)COc1cccc2ccccc12 | 3060 | – | – | 2700
CC(C)[C@H](NC(=O)C(=O)Nc1cccc2ccccc12)C(=O)N[C@@H](CC(=O)O)C(=O)COP(=O)(c1ccccc1)c1ccccc1 | 650 | – | – | 650
CC(C)[C@H](NC(=O)C(=O)Nc1ccc(F)cc1)C(=O)N[C@@H](CC(=O)O)C(=O)COc1c(F)c(F)cc(F)c1F | 1210 | 19 | 920 | 2000
O=C(O)C[C@H](NC(=O)C(NC(=O)C(=O)Nc1cccc2ccccc12)C1CCCCC1)C(=O)COc1c(F)c(F)cc(F)c1F (stereo partly specified) | 1440 | – | – | 1500
CC(C)[C@H](NC(=O)C(=O)Nc1cccc2ccccc12)C(=O)N[C@@H](CC(=O)O)C(=O)COP(C)(=O)c1ccccc1 (stereo partly specified) | 90 | – | – | 2000
CC(C)[C@H](NC(=O)C(=O)Nc1c(F)c(F)c(F)c(F)c1F)C(=O)N[C@@H](CC(=O)O)C(=O)COc1c(F)c(F)cc(F)c1F | 470 | 390 | 14000 | 2900
O=C(O)C[C@H](NC(=O)C1CCCCN1C(=O)C(=O)Nc1cccc2ccccc12)C(=O)COc1c(F)c(F)cc(F)c1F (stereo partly specified) | – | – | – | 16000
CC(C)[C@H](NC(=O)C(=O)Nc1ccccc1)C(=O)N[C@@H](CC(=O)O)C(=O)COc1c(F)c(F)cc(F)c1F | 70 | 430 | 940 | 1500
CC(C)[C@H](NC(=O)C(=O)Nc1cccc2ccccc12)C(=O)N[C@@H](CC(=O)O)C(=O)COC(=O)c1c(Cl)cccc1Cl | – | 4.3 | – | 350
CC(C)C[C@H](NC(=O)C(=O)Nc1cccc2ccccc12)C(=O)N[C@@H](CC(=O)O)C(=O)COc1c(F)cc(F)cc1F | – | 535 | – | 4610
CC(C)[C@H](NC(=O)C(=O)NOCc1ccccc1)C(=O)N[C@@H](CC(=O)O)C(=O)COc1c(F)c(F)cc(F)c1F | > 32000 | 30800 | – | 15000
CC(C)[C@H](NC(=O)C(=O)Nc1cccc2ccccc12)C(=O)N[C@@H](CC(=O)O)C(=O)COc1ccc(-c2ccccc2)cc1 | 1120 | – | – | > 50000
CC(C)C[C@H](NC(=O)C(=O)Nc1cccc2ccccc12)C(=O)N[C@@H](CC(=O)O)C(=O)COc1c(F)c(F)cc(F)c1F | – | 2500 | – | 2580

More lines, main results first:

IC50 (THP-1) [nM] | IC50 (Jurkat) [nM] | IC50 (SKW 6.4) [nM] | SMILES | IC50 (Rattus norvegicus) [nM]
930 | – | – | O=C(O)C[C@H](NC(=O)C1CCC(NC(=O)C(=O)Nc2cccc3ccccc23)C1)C(=O)COc1c(F)c(F)cc(F)c1F (stereo partly specified) | 2500
630 | 70 | 2010 | CC(C)[C@H](NC(=O)C(=O)NN(C(=O)c1ccccc1)c1ccccc1)C(=O)N[C@@H](CC(=O)O)C(=O)COc1c(F)c(F)cc(F)c1F | 2300
1050 | 220 | 410 | CC(C)[C@H](NC(=O)C(=O)Nc1c(Cl)c(Cl)cc(Cl)c1Cl)C(=O)N[C@@H](CC(=O)O)C(=O)COc1c(F)c(F)cc(F)c1F | 660
– | 6.1 | – | CC(C)[C@H](NC(=O)C(=O)Nc1cccc2ccccc12)C(=O)N[C@@H](CC(=O)O)C(=O)COc1c(F)c(F)cc(F)c1F | 550
1100 | 175 | 1070 | CC(C)[C@H](NC(=O)C(=O)Nc1cccc2c1CCCC2)C(=O)N[C@@H](CC(=O)O)C(=O)COc1c(F)c(F)cc(F)c1F | 2000
6600 | 270 | 13000 | CCCCCCCc1ccc(NC(=O)C(=O)N[C@H](C(=O)N[C@@H](CC(=O)O)C(=O)COc2c(F)c(F)cc(F)c2F)C(C)C)cc1 | > 50000
80 | 4700 | 610 | CC(C)[C@H](NC(=O)C(=O)NCCc1ccccc1)C(=O)N[C@@H](CC(=O)O)C(=O)COc1c(F)c(F)cc(F)c1F | 3500
480 | – | – | CC(C)[C@H](NC(=O)C(=O)Nc1cccc2ccccc12)C(=O)N[C@@H](CC(=O)O)C(=O)COc1c(F)cccc1F | 450
160 | 200 | 480 | CC(C)[C@H](NC(=O)C(=O)Nc1ccccc1-c1ccccc1)C(=O)N[C@@H](CC(=O)O)C(=O)COc1c(F)c(F)cc(F)c1F | 2500
7710 | 1280 | 7800 | CCCCCCCNC(=O)C(=O)N[C@H](C(=O)N[C@@H](CC(=O)O)C(=O)COc1c(F)c(F)cc(F)c1F)C(C)C | 7000
170 | > 200000 | – | CC(C)[C@H](NC(=O)C(=O)NC(c1ccccc1)c1ccccc1)C(=O)N[C@@H](CC(=O)O)C(=O)COc1c(F)c(F)cc(F)c1F | 7300
1770 | 660 | 1780 | CC(C)[C@H](NC(=O)C(=O)Nc1ccccc1Oc1ccccc1)C(=O)N[C@@H](CC(=O)O)C(=O)COc1c(F)c(F)cc(F)c1F | 2500
180 | 9 | 1560 | CC(C)[C@H](NC(=O)C(=O)Nc1ccccc1Cc1ccccc1)C(=O)N[C@@H](CC(=O)O)C(=O)COc1c(F)c(F)cc(F)c1F | 2000
250 | – | – | CC(C)[C@H](NC(=O)C(=O)Nc1cccc2ccccc12)C(=O)N[C@@H](CC(=O)O)C(=O)COc1ccnc(C(F)(F)F)n1 | 2000
1260 | – | – | O=C(O)C[C@H](NC(=O)[C@H](Cc1ccccc1)NC(=O)C(=O)Nc1cccc2ccccc12)C(=O)COc1c(F)c(F)cc(F)c1F | 2700
270 | – | – | CC(C)(C)C(NC(=O)C(=O)Nc1cccc2ccccc12)C(=O)N[C@@H](CC(=O)O)C(=O)COc1c(F)c(F)cc(F)c1F (stereo partly specified) | 2900
1930 | – | – | CC(C)[C@H](NC(=O)C(=O)Nc1cccc2ccccc12)C(=O)N[C@@H](CC(=O)O)C(=O)COc1ccc2ccccc2c1 | 7300
